Data as given in ChEMBL document CHEMBL1149099, “Comparative in vivo stability of copper-64-labeled cross-bridged and conventional tetraazamacrocyclic complexes” (J Med Chem, 2004).
Each block holds one substance with its values, some of them ahead of it.

Experiments:
Rattus norvegicus [1] = species on record: Rattus norvegicus; test: Biodistribution of radiolabeled compound in rat blood after 2 hr activity expressed as %ID/Organ; assay type: ADME, organism-based; conditions: in vivo
Procedure, shortened: (§1)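 Mature female Sprague-Dawley rats (180–200 g) each received the 64Cu complex diluted with saline, about 15 μCi in 150 μL. Groups were sacrificed at 5 min, 30 min, 2 h and 24 h postinjection. Organs were excised, weighed and gamma-counted. %ID/organ was calculated against a weighed, counted standard.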

Rattus norvegicus [2] = species on record: Rattus norvegicus; test: Biodistribution of radiolabeled compound in rat lung after 30 min activity expressed as %ID/Organ; assay type: ADME, organism-based; conditions: in vivo, 0.5 h; procedure, shortened: as §1
Rattus norvegicus [3] = species on record: Rattus norvegicus; test: Biodistribution of radiolabeled compound in rat muscle after 24 hr activity expressed as %ID/Organ; assay type: ADME, organism-based, Muscle tissue; conditions: in vivo; procedure, shortened: as §1
Rattus norvegicus [4] = species on record: Rattus norvegicus; test: Biodistribution of radiolabeled compound in rat heart after 24 hr activity expressed as %ID/Organ; assay type: ADME, organism-based; conditions: in vivo; procedure, shortened: as §1
Rattus norvegicus [5] = species on record: Rattus norvegicus; test: Biodistribution of radiolabeled compound in rat bone after 5 min activity expressed as %ID/Organ; assay type: ADME, organism-based, Bone element; conditions: in vivo; procedure, shortened: as §1
Rattus norvegicus [6] = species on record: Rattus norvegicus; test: Biodistribution of radiolabeled compound in rat fat after 30 min activity expressed as %ID/Organ; assay type: ADME, organism-based, Adipose tissue; conditions: in vivo, 0.5 h; procedure, shortened: as §1
Rattus norvegicus [7] = species on record: Rattus norvegicus; test: Biodistribution of radiolabeled compound in rat muscle after 5 min activity expressed as %ID/Organ; assay type: ADME, organism-based, Muscle tissue; conditions: in vivo; procedure, shortened: as §1
Rattus norvegicus [8] = species on record: Rattus norvegicus; test: Biodistribution of radiolabeled compound in rat liver after 2 hr activity expressed as %ID/Organ; assay type: ADME, organism-based; conditions: in vivo; procedure, shortened: as §1
Rattus norvegicus [9] = species on record: Rattus norvegicus; test: Biodistribution of radiolabeled compound in rat brain after 24 hr activity expressed as %ID/Organ; assay type: ADME, organism-based; conditions: in vivo; procedure, shortened: as §1
Rattus norvegicus [10] = species on record: Rattus norvegicus; test: Biodistribution of radiolabeled compound in rat brain after 5 min activity expressed as %ID/Organ; assay type: ADME, organism-based; conditions: in vivo; procedure, shortened: as §1
Rattus norvegicus [11] = species on record: Rattus norvegicus; test: Biodistribution of radiolabeled compound in rat liver after 30 min activity expressed as %ID/Organ; assay type: ADME, organism-based; conditions: in vivo, 0.5 h; procedure, shortened: as §1
Rattus norvegicus [12] = species on record: Rattus norvegicus; test: Biodistribution of radiolabeled compound in rat heart after 5 min activity expressed as %ID/Organ; assay type: ADME, organism-based; conditions: in vivo; procedure, shortened: as §1
Rattus norvegicus [13] = species on record: Rattus norvegicus; test: Biodistribution of radiolabeled compound in rat lung after 2 hr activity expressed as %ID/Organ; assay type: ADME, organism-based; conditions: in vivo; procedure, shortened: as §1
Rattus norvegicus [14] = species on record: Rattus norvegicus; test: Biodistribution of radiolabeled compound in rat liver after 5 min activity expressed as %ID/Organ; assay type: ADME, organism-based; conditions: in vivo; procedure, shortened: as §1
Rattus norvegicus [15] = species on record: Rattus norvegicus; test: Biodistribution of radiolabeled compound in rat fat after 2 hr activity expressed as %ID/Organ; assay type: ADME, organism-based, Adipose tissue; conditions: in vivo; procedure, shortened: as §1
Rattus norvegicus [16] = species on record: Rattus norvegicus; test: Biodistribution of radiolabeled compound in rat fat after 5 min activity expressed as %ID/Organ; assay type: ADME, organism-based, Adipose tissue; conditions: in vivo; procedure, shortened: as §1
Rattus norvegicus [17] = species on record: Rattus norvegicus; test: Biodistribution of radiolabeled compound in rat blood after 30 min activity expressed as %ID/Organ; assay type: ADME, organism-based; conditions: in vivo, 0.5 h; procedure, shortened: as §1
Rattus norvegicus [18] = species on record: Rattus norvegicus; test: Biodistribution of radiolabeled compound in rat kidney after 2 hr activity expressed as %ID/Organ; assay type: ADME, organism-based; conditions: in vivo; procedure, shortened: as §1
Rattus norvegicus [19] = species on record: Rattus norvegicus; test: Biodistribution of radiolabeled compound in rat blood after 24 hr activity expressed as %ID/Organ; assay type: ADME, organism-based; conditions: in vivo; procedure, shortened: as §1
Rattus norvegicus [20] = species on record: Rattus norvegicus; test: Biodistribution of radiolabeled compound in rat kidney after 24 hr activity expressed as %ID/Organ; assay type: ADME, organism-based; conditions: in vivo; procedure, shortened: as §1
Rattus norvegicus [21] = species on record: Rattus norvegicus; test: Biodistribution of radiolabeled compound in rat blood after 5 min activity expressed as %ID/Organ; assay type: ADME, organism-based; conditions: in vivo; procedure, shortened: as §1
Rattus norvegicus [22] = species on record: Rattus norvegicus; test: Biodistribution of radiolabeled compound in rat heart after 2 hr activity expressed as %ID/Organ; assay type: ADME, organism-based; conditions: in vivo; procedure, shortened: as §1
Rattus norvegicus [23] = species on record: Rattus norvegicus; test: Biodistribution of radiolabeled compound in rat brain after 30 min activity expressed as %ID/Organ; assay type: ADME, organism-based; conditions: in vivo, 0.5 h; procedure, shortened: as §1
Rattus norvegicus [24] = species on record: Rattus norvegicus; test: Biodistribution of radiolabeled compound in rat brain after 2 hr activity expressed as %ID/Organ; assay type: ADME, organism-based; conditions: in vivo; procedure, shortened: as §1
Rattus norvegicus [25] = species on record: Rattus norvegicus; test: Biodistribution of radiolabeled compound in rat bone after 24 hr activity expressed as %ID/Organ; assay type: ADME, organism-based, Bone element; conditions: in vivo; procedure, shortened: as §1
Rattus norvegicus [26] = species on record: Rattus norvegicus; test: Biodistribution of radiolabeled compound in rat liver after 24 hr activity expressed as %ID/Organ; assay type: ADME, organism-based; conditions: in vivo; procedure, shortened: as §1
Rattus norvegicus [27] = species on record: Rattus norvegicus; test: Biodistribution of radiolabeled compound in rat lung after 5 min activity expressed as %ID/Organ; assay type: ADME, organism-based; conditions: in vivo; procedure, shortened: as §1
Rattus norvegicus [28] = species on record: Rattus norvegicus; test: Biodistribution of radiolabeled compound in rat heart after 30 min activity expressed as %ID/Organ; assay type: ADME, organism-based; conditions: in vivo, 0.5 h; procedure, shortened: as §1
Rattus norvegicus [29] = species on record: Rattus norvegicus; test: Biodistribution of radiolabeled compound in rat kidney after 30 min activity expressed as %ID/Organ; assay type: ADME, organism-based; conditions: in vivo, 0.5 h; procedure, shortened: as §1
Rattus norvegicus [30] = species on record: Rattus norvegicus; test: Biodistribution of radiolabeled compound in rat bone after 2 hr activity expressed as %ID/Organ; assay type: ADME, organism-based, Bone element; conditions: in vivo; procedure, shortened: as §1
Rattus norvegicus [31] = species on record: Rattus norvegicus; test: Biodistribution of radiolabeled compound in rat lung after 24 hr activity expressed as %ID/Organ; assay type: ADME, organism-based; conditions: in vivo; procedure, shortened: as §1
Rattus norvegicus [32] = species on record: Rattus norvegicus; test: Biodistribution of radiolabeled compound in rat kidney after 5 min activity expressed as %ID/Organ; assay type: ADME, organism-based; conditions: in vivo; procedure, shortened: as §1
Rattus norvegicus [33] = species on record: Rattus norvegicus; test: Biodistribution of radiolabeled compound in rat muscle after 2 hr activity expressed as %ID/Organ; assay type: ADME, organism-based, Muscle tissue; conditions: in vivo; procedure, shortened: as §1
Rattus norvegicus [34] = species on record: Rattus norvegicus; test: Biodistribution of radiolabeled compound in rat bone after 30 min activity expressed as %ID/Organ; assay type: ADME, organism-based, Bone element; conditions: in vivo, 0.5 h; procedure, shortened: as §1
Rattus norvegicus [35] = species on record: Rattus norvegicus; test: Biodistribution of radiolabeled compound in rat muscle after 30 min activity expressed as %ID/Organ; assay type: ADME, organism-based, Muscle tissue; conditions: in vivo, 0.5 h; procedure, shortened: as §1
Rattus norvegicus [36] = species on record: Rattus norvegicus; test: Biodistribution of radiolabeled compound in rat fat after 24 hr activity expressed as %ID/Organ; assay type: ADME, organism-based, Adipose tissue; conditions: in vivo; procedure, shortened: as §1
Rattus norvegicus [37] = species on record: Rattus norvegicus; test: Biodistribution of radiolabeled compound in rat kidney after 24 hr postinjection activity expressed as %ID/Organ; assay type: ADME, organism-based; conditions: in vivo
Rattus norvegicus [38] = species on record: Rattus norvegicus; test: Biodistribution of radiolabeled compound in rat blood after 24 hr postinjection activity expressed as %ID/Organ; assay type: ADME, organism-based; conditions: in vivo
Rattus norvegicus [39] = species on record: Rattus norvegicus; test: Biodistribution of radiolabeled compound in rat liver after 24 hr postinjection activity expressed as %ID/Organ; assay type: ADME, organism-based; conditions: in vivo

- Biodistribution (Rattus norvegicus [1]): 0.32%
- Biodistribution (Rattus norvegicus [2]): 0.21%
- Biodistribution (Rattus norvegicus [3]): 0.28%
- Biodistribution (Rattus norvegicus [4]): 0.0065%
- Biodistribution (Rattus norvegicus [5]): 4.52%
- Biodistribution (Rattus norvegicus [6]): 2.14%
- Biodistribution (Rattus norvegicus [7]): 18.27%
- Biodistribution (Rattus norvegicus [8]): 0.93%
- Biodistribution (Rattus norvegicus [9]): 0.002%
- Biodistribution (Rattus norvegicus [10]): 0.097%
- Biodistribution (Rattus norvegicus [11]): 1.47%
- Biodistribution (Rattus norvegicus [12]): 0.22%
- Biodistribution (Rattus norvegicus [13]): 0.044%
- Biodistribution (Rattus norvegicus [14]): 2.47%
- Biodistribution (Rattus norvegicus [15]): 0.22%
- Biodistribution (Rattus norvegicus [16]): 3.99%
- Biodistribution (Rattus norvegicus [17]): 3.79%
- Biodistribution (Rattus norvegicus [18]): 0.44%
- Biodistribution (Rattus norvegicus [19]): 0.14%
- Biodistribution (Rattus norvegicus [20]): 0.064%
- Biodistribution (Rattus norvegicus [21]): 13.45%
- Biodistribution (Rattus norvegicus [22]): 0.0095%
- Biodistribution (Rattus norvegicus [23]): 0.036%
- Biodistribution (Rattus norvegicus [24]): 0.008%
- Biodistribution (Rattus norvegicus [25]): 0.24%
- Biodistribution (Rattus norvegicus [26]): 0.39%
- Biodistribution (Rattus norvegicus [27]): 0.72%
- Biodistribution (Rattus norvegicus [28]): 0.067%
- Biodistribution (Rattus norvegicus [29]): 1.14%
- Biodistribution (Rattus norvegicus [30]): 0.56%
- Biodistribution (Rattus norvegicus [31]): 0.019%
- Biodistribution (Rattus norvegicus [32]): 2.64%
- Biodistribution (Rattus norvegicus [33]): 1.39%
- Biodistribution (Rattus norvegicus [34]): 1.69%
- Biodistribution (Rattus norvegicus [35]): 6.42%
- Biodistribution (Rattus norvegicus [36]): 0.12%
Substance: Cu-CB-DO2A

- Biodistribution (Rattus norvegicus [37]): 0.064%
- Biodistribution (Rattus norvegicus [38]): 0.032%
- Biodistribution (Rattus norvegicus [39]): 0.14%
Substance: Cu-CB-TE2A

- Biodistribution (Rattus norvegicus [37]): 0.54%
- Biodistribution (Rattus norvegicus [38]): 0.58%
- Biodistribution (Rattus norvegicus [39]): 1.05%
Substance: Cu-DOTA

- Biodistribution (Rattus norvegicus [37]): 0.21%
- Biodistribution (Rattus norvegicus [38]): 0.21%
- Biodistribution (Rattus norvegicus [39]): 0.49%
Substance: Cu-TETA
